In ChEMBL document CHEMBL1667760, “Synthesis and biological evaluation of 3,5-diaryl isoxazoline/isoxazole linked 2,3-dihydroquinazolinone hybrids as anticancer agents” (2011):
Calls of active or inactive are those of the source. The calls are words filed in the database; no cut-off is given here.

Key:
SR = test: Cytotoxicity against human SR cells after 48 hrs by sulforhodamine B assay; type: functional
How it was run: (§1)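 NCI 60-cell-line panel screen of human tumor lines: a one-dose pre-test, then the main test over a 5-log range (10^-4–10^-8 M). GI50, TGI and LC50 are reported as log molar concentrations for 50% net growth inhibition, total growth inhibition and 50% net cell death. Mean graph midpoints are also calculated.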

A498 = test: Cytotoxicity against human A498 cells after 48 hrs by sulforhodamine B assay; type: functional; conditions: A498, 48 h
How it was run: (§2)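 Run by the NCI 60-cell-line screen. A one-dose pre-test was done first, followed by the main test over a 5-log dose range (10^-4 to 10^-8 M). Results are reported as log molar GI50 (50% net growth inhibition), TGI (total growth inhibition) and LC50 (50% net cell death), with mean-graph midpoints across all lines.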

CAKI-1 = test: Cytotoxicity against human Caki1 cells after 48 hrs by sulforhodamine B assay; type: functional; conditions: CAKI-1, 48 h; how it was run: as §2
HCC 2998 = test: Cytotoxicity against human HCC2998 cells after 48 hrs by sulforhodamine B assay; type: functional; conditions: HCC 2998, 48 h; how it was run: as §2
OVCAR-8 = test: Cytotoxicity against human OVCAR8 cells after 48 hrs by sulforhodamine B assay; type: functional; conditions: OVCAR-8, 48 h; how it was run: as §2
786-0 = test: Cytotoxicity against human 786-0 cells after 48 hrs by sulforhodamine B assay; type: functional; conditions: 786-0, 48 h; how it was run: as §2
SK-MEL-2 = test: Cytotoxicity against human SK-MEL-2 cells after 48 hrs by sulforhodamine B assay; type: functional; conditions: SK-MEL-2, 48 h; how it was run: as §2
MCF7 [1] = test: Cell cycle arrest in human MCF7 cells assessed as accumulation at G0 phase at 5 uM after 24 hrs using propidium iodide staining by flow cytometry relative to control; type: functional
How it was run: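 MCF-7 cells were seeded at 5×10^5 per 60 mm dish and grown 24 h. They were then exposed to 5 uM compound for a further 24 h, with untreated control cells alongside. Cells were trypsinised, fixed in ice-cold 70% ethanol (4 °C, 30 min), treated with 1 mg/ml RNase A (37 °C, 30 min) and stained with propidium iodide/citrate/Triton solution. DNA content was read by flow cytometry on 20,000 events.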

Malme-3M = test: Cytotoxicity against human MALME-3M cells after 48 hrs by sulforhodamine B assay; type: functional
How it was run: (§3)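 Run by the NCI 60 human tumour cell line screen. A one-dose pre-test across sixty lines came first. The main test then used a 5-log dose range (10^-4–10^-8 M). Values derived per cell line were GI50 (log molar concentration for 50% net growth inhibition), TGI (total growth inhibition) and LC50 (50% net cell death).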

A549 = test: Cytotoxicity against human A549 cells after 48 hrs by sulforhodamine B assay; type: functional; conditions: A549, 48 h
How it was run: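 Cells were grown in RPMI 1640 with 10% FBS and 2 mM L-glutamine, plated at densities set by doubling time, and pre-incubated 24 h at 37 °C, 5% CO2. Drugs were tested at 0.1, 1, 10 and 100 µM in triplicate wells for 48 h continuous exposure. Cells were fixed with 10% TCA (final) and stained with 0.4% SRB. A540 was read against a 690 nm reference, and percent growth was calculated relative to control. Experiments were repeated three times.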

KM12 = test: Cytotoxicity against human KM12 cells after 48 hrs by sulforhodamine B assay; type: functional; conditions: KM12, 48 h; how it was run: as §2
MCF7 [2] = test: Reduction of CDK1 expression in human MCF7 cells at 5 uM after 24 hrs by Western blotting; type: functional, cell-based
How it was run: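 MCF-7 cells, kept in DMEM with 10% fetal calf serum at 37 °C under 5% CO2, treated 24 h. Lysis in ice-cold RIPA with protease inhibitors; Bradford quantitation; 30 µg protein per lane on 12% SDS-PAGE, then PVDF. Primary antibodies (1:500) at 4 °C overnight; HRP secondary (1:2000); chemiluminescence detection; β-actin loading control.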

HL-60(TB) = test: Cytotoxicity against human HL-60(TB) cells after 48 hrs by sulforhodamine B assay; type: functional; conditions: HL-60, 48 h; how it was run: as §3
SN12C = test: Cytotoxicity against human SN12C cells after 48 hrs by sulforhodamine B assay; type: functional; how it was run: as §1
OVCAR-3 = test: Cytotoxicity against human OVCAR3 cells after 48 hrs by sulforhodamine B assay; type: functional; conditions: OVCAR-3, 48 h; how it was run: as §2
[3] = read-out: pLC50 (the source's name) (converted)

Compound `COc1cc(C2NC(=O)c3ccccc3N2)ccc1OCCCCCOc1c(OC)cc(C2=NOC(c3cc(OC)c(OC)c(OC)c3)C2)cc1OC` (stereo not given) has a GI50 (SR) of 0.955 µM, a CC50 (SR; [3]) of over 100 µM and a TGI (SR; read-out: pTGI) of over 100 µM. For the same compound, the GI50 (A498) was 19.5 µM, the CC50 (A498; [3]) was over 100 µM and the TGI (A498; read-out: pTGI) was over 100 µM. For the same compound, the GI50 (CAKI-1) was over 100 µM, the CC50 (CAKI-1; [3]) was over 100 µM and the TGI (CAKI-1; read-out: pTGI) was over 100 µM. The GI50 (HCC 2998) was 19.1 µM, the CC50 (HCC 2998; [3]) was over 100 µM and the TGI (HCC 2998; read-out: pTGI (converted)) was 52.5 µM. It also gave an LC50 (OVCAR-8) of over 100 µM, a GI50 (OVCAR-8; read-out: pGI50 (converted)) of 24.5 µM and a TGI (OVCAR-8; read-out: pTGI) of over 100 µM. The GI50 (786-0) was 23.4 µM, the CC50 (786-0; [3]) was over 100 µM and the TGI (786-0; read-out: pTGI (converted)) was 61.7 µM. For the same compound, the GI50 (SK-MEL-2) was 35.5 µM, the CC50 (SK-MEL-2; [3]) was over 100 µM and the TGI (SK-MEL-2; read-out: pTGI) was over 100 µM. For the same compound, the Activity (MCF7 [1]) was 1.57%, the CC50 (Malme-3M; [3]) was over 100 µM and the TGI (Malme-3M; read-out: pTGI) was over 100 µM. For the same compound, the LC50 (A549) was over 100 µM, the GI50 (A549; read-out: pGI50 (converted)) was 0.324 µM and the TGI (A549; read-out: pTGI) was over 100 µM. For the same compound, the GI50 (KM12) was 5.5 µM, the CC50 (KM12; [3]) was over 100 µM and the TGI (KM12; read-out: pTGI) was over 100 µM. For the same compound, the Activity (MCF7 [2]) was “Active”, the GI50 (HL-60(TB)) was 11.2 µM and the CC50 (HL-60(TB); [3]) was over 100 µM. For the same compound, the TGI (HL-60(TB); read-out: pTGI) was over 100 µM, the GI50 (SN12C) was 25.1 µM and the CC50 (SN12C; [3]) was over 100 µM. For the same compound, the TGI (SN12C; read-out: pTGI) was over 100 µM, the GI50 (OVCAR-3) was 12.9 µM and the CC50 (OVCAR-3; [3]) was over 100 µM. The TGI (OVCAR-3; read-out: pTGI (converted)) was 63.1 µM.
